Holding throughout (format): functional
For test [1], the system named is Escherichia coli. The experiment in a line: Antibacterial activity against Escherichia coli ATCC 35218. Summed up:
(§1)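 Broth microdilution MIC following CLSI guidelines. Strains were grown on Mueller-Hinton agar beforehand. The MIC is the lowest compound concentration that inhibits bacterial growth, determined at least three times in independent experiments.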

Test [2] concerns Streptococcus pneumoniae. The experiment in a line: Antibacterial activity against Streptococcus pneumoniae ATCC 49169. Summed up: as §1
The subject of test [3] is Staphylococcus aureus. The experiment in a line: Antibacterial activity against Staphylococcus aureus ATCC 29213. Summed up:
as §1

Test [4] concerns Neisseria gonorrhoeae. The experiment in a line: Antibacterial activity against Neisseria gonorrhoeae ATCC 19424. Summed up:
(§2)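 Agar dilution MIC. Strains were cultured on GC agar with 2% v/v Vitox and 1% haemoglobin. Suspensions of 10^5 CFU/mL were spotted in duplicate onto the same supplemented GC agar containing various compound concentrations, then incubated 24-48 h at 37°C in 5% CO2. The MIC is the lowest concentration inhibiting growth, from at least three independent experiments.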

Test [5] has as its system Escherichia coli. The experiment in a line: Antibacterial activity against Escherichia coli 202. Summed up: as §1
The subject of test [6] is Acinetobacter baumannii. Briefly: Antibacterial activity against Acinetobacter baumannii ATCC 19606. Summed up:
as §1

In test [7] the test system is Staphylococcus aureus. Briefly: Antibacterial activity against methicillin-resistant Staphylococcus aureus 196. Summed up:
(§3)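 Strains grown on Mueller-Hinton agar. MIC by broth microdilution following CLSI guidelines, taken as the lowest concentration inhibiting bacterial growth. Determined at least three times in independent experiments.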

Test [8] deals with Escherichia coli. Briefly: Antibacterial activity against Escherichia coli 203. Summed up:
as §1

Test [9] concerns Pseudomonas aeruginosa. The experiment in a line: Antibacterial activity against Pseudomonas aeruginosa 143. Summed up: as §1
Test [10] concerns Pseudomonas aeruginosa. The experiment in a line: Antibacterial activity against Pseudomonas aeruginosa 142. Summed up:
as §1

Test [11] concerns Staphylococcus aureus. Briefly: Antibacterial activity against methicillin-resistant Staphylococcus aureus 197. Summed up:
as §3

Test [12] concerns Pseudomonas aeruginosa. Briefly: Antibacterial activity against Pseudomonas aeruginosa ATCC 27853. Summed up:
as §1

The subject of test [13] is Acinetobacter baumannii. The experiment in a line: Antibacterial activity against Acinetobacter baumannii 140. Summed up:
as §1

In test [14] the test system is Acinetobacter baumannii. Briefly: Antibacterial activity against Acinetobacter baumannii 139. Summed up: as §1
Test [15] concerns Neisseria gonorrhoeae. Briefly: Antibacterial activity against Neisseria gonorrhoeae WHO C. Summed up: as §2
The subject of test [16] is Neisseria gonorrhoeae. The experiment in a line: Antibacterial activity against Neisseria gonorrhoeae Barla194. Summed up: as §2
The subject of test [17] is Neisseria gonorrhoeae. The experiment in a line: Antibacterial activity against Neisseria gonorrhoeae WHO Z. Summed up: as §2
In test [18] the test system is Neisseria gonorrhoeae. The experiment in a line: Antibacterial activity against Neisseria gonorrhoeae WHO Q. Summed up:
as §2

Test [19] has as its system Neisseria gonorrhoeae. Briefly: Antibacterial activity against Neisseria gonorrhoeae WHO O. Summed up:
as §2

The subject of test [20] is Neisseria gonorrhoeae. Briefly: Antibacterial activity against Neisseria gonorrhoeae WHO E. Summed up: as §2
For test [21], the system named is Neisseria gonorrhoeae. The experiment in a line: Antibacterial activity against Neisseria gonorrhoeae WHO A. Summed up: as §2
The test system of test [22] is Neisseria gonorrhoeae. The experiment in a line: Antibacterial activity against Neisseria gonorrhoeae WHO K. Summed up: as §2
Test [23] has as its system Neisseria gonorrhoeae. Briefly: Antibacterial activity against Neisseria gonorrhoeae WHO G. Summed up: as §2
Test [24] relates to Neisseria gonorrhoeae. The experiment in a line: Antibacterial activity against Neisseria gonorrhoeae WHO M. Summed up: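 Agar dilution on GC agar base with 2% v/v Vitox and 1% haemoglobin containing graded compound concentrations. Suspensions at 10^5 CFU/mL spotted in duplicate. Incubation 24-48h, 37°C, 5% CO2. MIC taken as the lowest concentration inhibiting growth, determined at least three times in independent experiments.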

Test [25] deals with Neisseria gonorrhoeae. The experiment in a line: Antibacterial activity against Neisseria gonorrhoeae WHO B. Summed up:
as §2

In ChEMBL document CHEMBL5131404, “Lipophilic quinolone derivatives: Synthesis and in vitro antibacterial evaluation” (2022) one finds MIC data, which are given here for six compounds.

Values after ≈ are worked out from the molar mass of the structure shown.

With `CCCCC(CC)CN1CCN(c2c(F)cc3c(=O)c(C(=O)O)cn(C4CC4)c3c2OC)CC1` (stereo not given), the MIC in test [1] is no less than 64 µg/mL; in [2] it was 2 µg/mL (≈ 4.22 µM); in test [3] it was 32 µg/mL (≈ 67.6 µM); in test [4] it was greater than 32 µg/mL.

`CCCCCCCN1CCN(c2c(F)cc3c(=O)c(C(=O)O)cn(C4CC4)c3c2OC)CC1`: the MIC in test [5] was 2 µg/mL (≈ 4.35 µM); in test [6], 8 µg/mL (≈ 17.4 µM); in [7], 2 µg/mL (≈ 4.35 µM); in test [1] it was 1 µg/mL (≈ 2.18 µM); in test [8], greater than 64 µg/mL; in test [2] it was 4 µg/mL (≈ 8.7 µM). For the same compound, the MIC in test [9] was greater than 64 µg/mL; in test [10], greater than 64 µg/mL; in [3], 1 µg/mL (≈ 2.18 µM); in test [4] it was 0.25 µg/mL (≈ 0.544 µM); in test [11] it was 8 µg/mL (≈ 17.4 µM); in test [12], 64 µg/mL (≈ 139 µM). The MIC was found to be 64 µg/mL (≈ 139 µM) in test [13] and 4 µg/mL (≈ 8.7 µM) in test [14].

Consider `CCCCCCCCCCCCN1CCN(c2c(F)cc3c(=O)c(C(=O)O)cn(C4CC4)c3c2OC)CC1`, for which the MIC in [5] was 32 µg/mL (≈ 60.4 µM); in test [6], 64 µg/mL (≈ 121 µM); in test [7], no less than 64 µg/mL; in test [1], 64 µg/mL (≈ 121 µM); in test [8] it was greater than 64 µg/mL; in [2], 4 µg/mL (≈ 7.55 µM). The MIC in test [9] is greater than 64 µg/mL; in [10], greater than 64 µg/mL; in [3] it was 32 µg/mL (≈ 60.4 µM); in test [4], 0.12 µg/mL (≈ 0.227 µM); in [11], no less than 64 µg/mL; in test [12], greater than 64 µg/mL. Moreover, the MIC in test [13] is 64 µg/mL (≈ 121 µM); in [14], no less than 64 µg/mL.

`CCCCCCCC(=O)N1CCN(c2c(F)cc3c(=O)c(C(=O)O)cn(C4CC4)c3c2OC)CC1`: the MIC in test [1] is no less than 64 µg/mL; in test [2], 0.5 µg/mL (≈ 1.03 µM); in [3], 1 µg/mL (≈ 2.05 µM); in test [4] it was 1 µg/mL (≈ 2.05 µM).

For `CCCCCCCCN1CCN(c2c(F)cc3c(=O)c(C(=O)O)cn(C4CC4)c3c2OC)CC1`, the MIC was 2 µg/mL (≈ 4.22 µM) in test [5]; 16 µg/mL (≈ 33.8 µM) in test [6]; 4 µg/mL (≈ 8.45 µM) in test [7]; no less than 64 µg/mL in [1]; 0.5 µg/mL (≈ 1.06 µM) in [15]; greater than 64 µg/mL in test [8]. The MIC in [2] was 32 µg/mL (≈ 67.6 µM); in test [16], 128 µg/mL (≈ 270 µM); in test [17], greater than 32 µg/mL; in test [9], greater than 64 µg/mL; in test [10] it was greater than 64 µg/mL; in test [18], 0.5 µg/mL (≈ 1.06 µM). Also, the MIC in [19] was 0.03 µg/mL (≈ 0.0633 µM); in test [3], 4 µg/mL (≈ 8.45 µM); in [20], 0.03 µg/mL (≈ 0.0633 µM); in [4], 0.25 µg/mL (≈ 0.528 µM); in test [11], 8 µg/mL (≈ 16.9 µM); in [12], greater than 64 µg/mL. Further, the MIC in [21] was 0.03 µg/mL (≈ 0.0633 µM); in test [22], 256 µg/mL (≈ 541 µM); in test [23] it was 0.25 µg/mL (≈ 0.528 µM); in test [13], 64 µg/mL (≈ 135 µM); in test [14], 16 µg/mL (≈ 33.8 µM); in test [24], 16 µg/mL (≈ 33.8 µM). The compound also came in with an MIC in test [25] of 0.12 µg/mL (≈ 0.253 µM).

As for `CCCCCCCCCCCCCCN1CCN(c2c(F)cc3c(=O)c(C(=O)O)cn(C4CC4)c3c2OC)CC1`, the MIC in test [5] was 64 µg/mL (≈ 115 µM); in test [6], 64 µg/mL (≈ 115 µM); in [7], greater than 64 µg/mL; in [1] it was 32 µg/mL (≈ 57.4 µM); in [8], greater than 64 µg/mL; in test [2], 8 µg/mL (≈ 14.3 µM). Also, the MIC was greater than 64 µg/mL in test [9]; greater than 64 µg/mL in test [10]; 32 µg/mL (≈ 57.4 µM) in test [3]; 0.12 µg/mL (≈ 0.215 µM) in test [4]; greater than 64 µg/mL in [11]; greater than 64 µg/mL in test [12]. Also, the MIC in [13] and in test [14] was no less than 64 µg/mL each time.
